{"source": "ChEMBL document CHEMBL6134795", "about": "“Mannich reaction mediated derivatization of chromones and their biological evaluations as putative multipotent ligands for the treatment of Alzheimer's disease” (RSC Med Chem, 2024)", "key": {"Cholinesterase": {"molecular_target": "Cholinesterase (Homo sapiens, UniProt P06276)", "sequence (P06276 whole entry)": "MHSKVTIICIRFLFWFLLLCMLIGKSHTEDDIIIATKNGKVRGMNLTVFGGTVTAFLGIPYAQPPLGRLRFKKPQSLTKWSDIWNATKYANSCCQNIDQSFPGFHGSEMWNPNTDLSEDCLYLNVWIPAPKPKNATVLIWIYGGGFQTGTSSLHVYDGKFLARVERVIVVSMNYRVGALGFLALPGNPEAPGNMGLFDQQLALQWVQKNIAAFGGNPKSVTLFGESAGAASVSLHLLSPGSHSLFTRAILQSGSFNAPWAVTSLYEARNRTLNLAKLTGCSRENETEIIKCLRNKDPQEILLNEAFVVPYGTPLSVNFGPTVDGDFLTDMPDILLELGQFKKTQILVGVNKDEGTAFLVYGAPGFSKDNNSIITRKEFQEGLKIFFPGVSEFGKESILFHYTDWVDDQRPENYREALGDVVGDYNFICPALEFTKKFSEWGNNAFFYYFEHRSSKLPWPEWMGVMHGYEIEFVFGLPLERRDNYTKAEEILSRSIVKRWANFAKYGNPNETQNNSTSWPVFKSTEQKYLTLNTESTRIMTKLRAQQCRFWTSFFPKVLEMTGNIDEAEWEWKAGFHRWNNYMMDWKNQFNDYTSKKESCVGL", "assay": "Inhibition of recombinant BuChE (unknown origin) using BTCI as substrate at 20 uM preincubated for 30 mins followed by substrate addition by TECAN multiplate reader analysis relative to control", "procedure,_shortened": "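Ellman method as for AChE, using butyrylcholinesterase with BTCI as substrate. Enzyme and compound preincubated 30 min at 37 °C in a CO2 incubator, then DTNB and BTCI added; absorbance read at 417 nm. Screening at 20 μM as % inhibition; IC50 for compounds exceeding 50% inhibition at 20 μM. Triplicate.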"}, "[1]": {"molecular_target": "T1, Amine oxidase [flavin-containing] B (Homo sapiens, UniProt P27338)", "T1 sequence (P27338 whole entry)": "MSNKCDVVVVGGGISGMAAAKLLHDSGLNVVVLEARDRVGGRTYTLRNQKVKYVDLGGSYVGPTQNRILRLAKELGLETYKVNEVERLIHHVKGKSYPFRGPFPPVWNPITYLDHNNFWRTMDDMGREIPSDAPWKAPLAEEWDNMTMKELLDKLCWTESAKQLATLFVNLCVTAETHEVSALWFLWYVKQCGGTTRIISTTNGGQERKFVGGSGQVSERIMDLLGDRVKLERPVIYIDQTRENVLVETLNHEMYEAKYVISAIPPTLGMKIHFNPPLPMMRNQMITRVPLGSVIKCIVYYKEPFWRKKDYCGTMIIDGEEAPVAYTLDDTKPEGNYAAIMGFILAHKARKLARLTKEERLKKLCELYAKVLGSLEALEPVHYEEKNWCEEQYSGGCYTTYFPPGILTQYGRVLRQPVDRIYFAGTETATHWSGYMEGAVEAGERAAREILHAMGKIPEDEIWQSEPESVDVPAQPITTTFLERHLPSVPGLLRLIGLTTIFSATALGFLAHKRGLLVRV", "assay": "Inhibition of recombinant MAO-B (unknown origin) at 20 uM preincubated for 30 mins followed substrate addition by Amplex Red reagent based fluorescence analysis relative to control", "procedure,_shortened": "(§1)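 Recombinant MAO enzyme preincubated with compound 30 min at 37 °C; substrate, HRP and Amplex Red working solution then added; H2O2 formation read at 37 °C by fluorescence, ex 545/em 590 nm. Screening at 20 μM as % inhibition versus control; IC50 only for compounds above 50% inhibition at 20 μM; triplicate (n = 3).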"}, "[2]": {"molecular_target": "Amyloid-beta precursor protein (Homo sapiens) (UniProt P05067)", "sequence (P05067 whole entry, the tested form may be a part)": "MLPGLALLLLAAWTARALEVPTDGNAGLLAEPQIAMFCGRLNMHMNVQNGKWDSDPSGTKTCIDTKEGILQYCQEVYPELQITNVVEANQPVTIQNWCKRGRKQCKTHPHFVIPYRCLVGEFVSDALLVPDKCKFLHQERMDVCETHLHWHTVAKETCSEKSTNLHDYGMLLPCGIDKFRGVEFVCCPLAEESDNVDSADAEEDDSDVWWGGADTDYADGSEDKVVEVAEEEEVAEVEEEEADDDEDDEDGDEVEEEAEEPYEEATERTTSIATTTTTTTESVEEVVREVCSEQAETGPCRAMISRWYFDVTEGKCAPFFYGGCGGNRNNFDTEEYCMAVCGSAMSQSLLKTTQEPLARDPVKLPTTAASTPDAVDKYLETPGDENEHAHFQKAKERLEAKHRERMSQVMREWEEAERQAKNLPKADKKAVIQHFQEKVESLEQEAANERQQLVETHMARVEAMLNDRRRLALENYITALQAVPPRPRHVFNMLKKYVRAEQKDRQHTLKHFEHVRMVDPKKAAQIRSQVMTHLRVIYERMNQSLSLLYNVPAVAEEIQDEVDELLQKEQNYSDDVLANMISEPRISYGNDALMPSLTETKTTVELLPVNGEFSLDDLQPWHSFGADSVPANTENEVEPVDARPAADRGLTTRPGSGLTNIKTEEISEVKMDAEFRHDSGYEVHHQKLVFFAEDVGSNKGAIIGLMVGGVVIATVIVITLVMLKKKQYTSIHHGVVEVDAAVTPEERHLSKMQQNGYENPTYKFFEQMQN", "assay": "Inhibition of self-induced amyloid beta (1 to 42 residues) (unknown origin) aggregation at 20 uM incubated at 24 hrs by fluorimetry-based thioflavin T assay", "procedure,_shortened": "(§2)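 Aβ1-42 pretreated with HFIP (1 mg mL−1) and dried, then incubated with compound (20 μM) at 37 °C for 24 h; an aliquot transferred and incubated further to 48 h. Glycine–NaOH buffer pH 8.0 with 5 μM ThT added; fluorescence read at 440–485 nm. % inhibition calculated against the Aβ-only control taken as 0%.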"}, "[3]": {"molecular_target": "Amyloid-beta precursor protein (Homo sapiens) (UniProt P05067)", "assay": "Inhibition of self-induced amyloid beta (1 to 42 residues) (unknown origin) aggregation at 20 uM incubated at 48 hrs by fluorimetry-based thioflavin T assay", "procedure,_shortened": "as §2"}, "[4]": {"molecular_target": "T2, Amine oxidase [flavin-containing] A (Homo sapiens, UniProt P21397)", "T2 sequence (P21397 whole entry)": "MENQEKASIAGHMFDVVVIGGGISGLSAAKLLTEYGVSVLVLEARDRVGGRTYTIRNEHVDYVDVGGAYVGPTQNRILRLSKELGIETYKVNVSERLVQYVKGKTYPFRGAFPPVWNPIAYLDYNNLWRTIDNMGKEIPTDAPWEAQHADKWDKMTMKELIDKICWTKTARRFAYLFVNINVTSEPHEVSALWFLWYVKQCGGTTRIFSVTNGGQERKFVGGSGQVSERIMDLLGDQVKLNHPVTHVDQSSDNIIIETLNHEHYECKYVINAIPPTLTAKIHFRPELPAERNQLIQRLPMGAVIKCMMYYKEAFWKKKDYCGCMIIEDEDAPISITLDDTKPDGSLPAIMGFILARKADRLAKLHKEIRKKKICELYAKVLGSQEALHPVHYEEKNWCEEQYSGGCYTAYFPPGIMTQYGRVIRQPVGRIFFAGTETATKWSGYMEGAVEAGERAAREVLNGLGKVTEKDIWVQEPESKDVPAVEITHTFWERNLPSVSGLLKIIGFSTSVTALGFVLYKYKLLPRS", "assay": "Inhibition of recombinant MAO-A (unknown origin) at 20 uM preincubated for 30 mins followed substrate addition by Amplex Red reagent based fluorescence analysis relative to control", "procedure,_shortened": "as §1"}}, "data": [{"smiles": "C#CCCCOc1c(CN(C)Cc2ccccc2)cc(-c2cc(=O)c3ccccc3o2)cc1OC", "values": [{"measurement": "inhibition", "setting": "Cholinesterase", "result": 17.6, "unit": "%"}, {"measurement": "inhibition at 20 µM", "setting": "[1]", "result": 17.5, "unit": "%"}]}, {"smiles": "C#CCCCOc1c(CN2CCCCC2)cc(-c2cc(=O)c3ccccc3o2)cc1CN1CCCCC1", "values": [{"measurement": "inhibition", "setting": "[2]", "result": 12, "unit": "%"}, {"measurement": "inhibition", "setting": "Cholinesterase", "result": 13.7, "unit": "%"}, {"measurement": "inhibition", "setting": "[3]", "result": 18, "unit": "%"}, {"measurement": "inhibition at 20 µM", "setting": "[1]", "result": 19.7, "unit": "%"}]}, {"smiles": "C#CCOc1c(CN2CCOCC2)cc(-c2cc(=O)c3ccccc3o2)cc1CN1CCOCC1", "values": [{"measurement": "inhibition", "setting": "[2]", "result": 14.4, "unit": "%"}, {"measurement": "inhibition", "setting": "Cholinesterase", "result": 9.03, "unit": "%"}, {"measurement": "inhibition", "setting": "[3]", "result": 23.3, "unit": "%"}, {"measurement": "inhibition at 20 µM", "setting": "[1]", "result": 36.5, "unit": "%"}]}, {"smiles": "C#CCCCOc1c(CN2CCCCC2)cc(-c2cc(=O)c3ccccc3o2)cc1OCC", "values": [{"measurement": "inhibition", "setting": "Cholinesterase", "result": 3.36, "unit": "%"}, {"measurement": "inhibition at 20 µM", "setting": "[1]", "result": 15.6, "unit": "%"}]}, {"smiles": "C#CCOc1c(CN2CCOCC2)cc(-c2cc(=O)c3ccccc3o2)cc1OCC", "values": [{"measurement": "inhibition at 20 µM", "setting": "[1]", "result": 8.37, "unit": "%"}]}, {"smiles": "C#CCCOc1c(CN2CCOCC2)cc(-c2cc(=O)c3ccccc3o2)cc1OCC", "values": [{"measurement": "inhibition", "setting": "[2]", "result": 24.6, "unit": "%"}, {"measurement": "inhibition", "setting": "Cholinesterase", "result": 4.42, "unit": "%"}, {"measurement": "inhibition", "setting": "[3]", "result": 23.7, "unit": "%"}, {"measurement": "inhibition at 20 µM", "setting": "[1]", "result": 6.89, "unit": "%"}]}, {"smiles": "C#CCCCOc1c(CN2CCN(Cc3ccccc3)CC2)cc(-c2cc(=O)c3ccccc3o2)cc1OC", "values": [{"measurement": "inhibition", "setting": "[2]", "result": 22.9, "unit": "%"}, {"measurement": "inhibition", "setting": "Cholinesterase", "result": 7.42, "unit": "%"}, {"measurement": "inhibition", "setting": "[3]", "result": 28.1, "unit": "%"}, {"measurement": "inhibition at 20 µM", "setting": "[1]", "result": 22.8, "unit": "%"}, {"measurement": "inhibition at 20 µM", "setting": "[4]", "result": 5.26, "unit": "%"}]}, {"smiles": "C#CCOc1ccc(-c2cc(=O)c3ccccc3o2)cc1CN1CCOCC1", "values": [{"measurement": "inhibition", "setting": "[2]", "result": 9, "unit": "%"}, {"measurement": "inhibition", "setting": "Cholinesterase", "result": 4.21, "unit": "%"}, {"measurement": "inhibition", "setting": "[3]", "result": 11.6, "unit": "%"}, {"measurement": "inhibition at 20 µM", "setting": "[1]", "result": 28.1, "unit": "%"}]}, {"smiles": "C#CCCOc1c(CN2CCOCC2)cc(-c2cc(=O)c3ccccc3o2)cc1OC", "values": [{"measurement": "inhibition", "setting": "Cholinesterase", "result": 3.11, "unit": "%"}, {"measurement": "inhibition at 20 µM", "setting": "[1]", "result": 26.6, "unit": "%"}, {"measurement": "inhibition at 20 µM", "setting": "[4]", "result": 7.98, "unit": "%"}]}, {"smiles": "C#CCCCOc1c(CN2CCOCC2)cc(-c2cc(=O)c3ccccc3o2)cc1OCC", "values": [{"measurement": "inhibition", "setting": "Cholinesterase", "result": 6.37, "unit": "%"}, {"measurement": "inhibition at 20 µM", "setting": "[1]", "result": 18.2, "unit": "%"}]}]}
